Source: ChEMBL document CHEMBL1142433, “Synthesis and pharmacological characterization at glutamate receptors of the four enantiopure isomers of tricholomic acid” (J Med Chem, 2008)
pEC50, pIC50, pKi: −log10 of the molar value.

Assays:
[1] = target: Glutamate receptor 1 (Rattus norvegicus) (UniProt P19490); assay: Activity at rat cloned iGluR1 expressed in human HEK293 cells by calcium imaging assay relative to L-glutamate; assay type: cell-based; set-up: concentration or dose not given beside the values
Summary of the method: (§1)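 Rat iGluR1–6 subtypes cloned and expressed in HEK cells: iGluR2, iGluR5 and iGluR6 as the Q forms; iGluR1–4 marked with subscript "i". Receptor activation was read by Fluo-4 calcium imaging.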

[2] = Displacement of [3H]AMPA from AMPA receptor in rat cortical membrane; assay type: cell membranes
Summary of the method: (§2)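 Competition binding on rat cortical membranes prepared by the Ransom and Stec method, using [3H]AMPA (AMPA receptors) or [3H]KA (kainate receptors). IC50 in µM reported as mean [pIC50 ± SEM] of at least three individual experiments.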

[3] = Displacement of [3H]KA from kainate receptor in rat cortical membrane; assay type: cell membranes; summary of the method: as §2
[4] = target: Glutamate receptor ionotropic, kainate 2 (Rattus norvegicus) (UniProt P42260); assay: Activity at rat cloned iGluR6 expressed in human HEK293 cells by calcium imaging assay relative to L-glutamate; assay type: cell-based; set-up: concentration or dose not given beside the values; summary of the method: as §1
[5] = target: Glutamate receptor ionotropic, kainate 1 (Rattus norvegicus) (UniProt P22756); assay: Activity at rat cloned iGluR5 expressed in human HEK293 cells by calcium imaging assay relative to L-glutamate; assay type: cell-based; set-up: concentration or dose not given beside the values; summary of the method: as §1
Glutamate receptor ionotropic, kainate 1 (Rattus norvegicus), sequence (P22756 whole entry): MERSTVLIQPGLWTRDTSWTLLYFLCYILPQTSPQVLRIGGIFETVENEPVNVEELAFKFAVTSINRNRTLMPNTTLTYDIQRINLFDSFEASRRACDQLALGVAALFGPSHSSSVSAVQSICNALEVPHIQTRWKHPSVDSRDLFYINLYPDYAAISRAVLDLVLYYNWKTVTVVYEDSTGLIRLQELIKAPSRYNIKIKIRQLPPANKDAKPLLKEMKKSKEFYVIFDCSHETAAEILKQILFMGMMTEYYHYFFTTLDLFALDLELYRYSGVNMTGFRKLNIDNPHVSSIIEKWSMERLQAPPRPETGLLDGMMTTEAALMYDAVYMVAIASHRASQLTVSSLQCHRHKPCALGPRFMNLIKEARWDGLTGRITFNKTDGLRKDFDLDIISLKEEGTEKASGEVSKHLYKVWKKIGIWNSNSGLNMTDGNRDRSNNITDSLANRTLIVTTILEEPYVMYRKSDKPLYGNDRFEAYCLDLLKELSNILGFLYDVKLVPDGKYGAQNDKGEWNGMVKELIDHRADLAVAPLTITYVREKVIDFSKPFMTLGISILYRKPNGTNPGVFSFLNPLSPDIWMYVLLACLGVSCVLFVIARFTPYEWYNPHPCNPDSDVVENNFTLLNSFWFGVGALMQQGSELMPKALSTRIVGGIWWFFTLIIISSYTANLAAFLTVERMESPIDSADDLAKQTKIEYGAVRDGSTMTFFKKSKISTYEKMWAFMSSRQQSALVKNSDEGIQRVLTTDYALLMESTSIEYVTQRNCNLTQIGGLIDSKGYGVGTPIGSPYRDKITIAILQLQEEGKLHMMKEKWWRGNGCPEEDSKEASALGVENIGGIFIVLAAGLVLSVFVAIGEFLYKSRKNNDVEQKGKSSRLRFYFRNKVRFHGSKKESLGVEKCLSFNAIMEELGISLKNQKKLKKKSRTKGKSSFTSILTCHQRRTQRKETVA

[6] = target: Glutamate receptor 4 (Rattus norvegicus) (UniProt P19493); assay: Activity at rat cloned iGluR4 expressed in human HEK293 cells by calcium imaging assay relative to L-glutamate; assay type: cell-based; set-up: concentration or dose not given beside the values; summary of the method: as §1
Glutamate receptor 4 (Rattus norvegicus), sequence (P19493 whole entry): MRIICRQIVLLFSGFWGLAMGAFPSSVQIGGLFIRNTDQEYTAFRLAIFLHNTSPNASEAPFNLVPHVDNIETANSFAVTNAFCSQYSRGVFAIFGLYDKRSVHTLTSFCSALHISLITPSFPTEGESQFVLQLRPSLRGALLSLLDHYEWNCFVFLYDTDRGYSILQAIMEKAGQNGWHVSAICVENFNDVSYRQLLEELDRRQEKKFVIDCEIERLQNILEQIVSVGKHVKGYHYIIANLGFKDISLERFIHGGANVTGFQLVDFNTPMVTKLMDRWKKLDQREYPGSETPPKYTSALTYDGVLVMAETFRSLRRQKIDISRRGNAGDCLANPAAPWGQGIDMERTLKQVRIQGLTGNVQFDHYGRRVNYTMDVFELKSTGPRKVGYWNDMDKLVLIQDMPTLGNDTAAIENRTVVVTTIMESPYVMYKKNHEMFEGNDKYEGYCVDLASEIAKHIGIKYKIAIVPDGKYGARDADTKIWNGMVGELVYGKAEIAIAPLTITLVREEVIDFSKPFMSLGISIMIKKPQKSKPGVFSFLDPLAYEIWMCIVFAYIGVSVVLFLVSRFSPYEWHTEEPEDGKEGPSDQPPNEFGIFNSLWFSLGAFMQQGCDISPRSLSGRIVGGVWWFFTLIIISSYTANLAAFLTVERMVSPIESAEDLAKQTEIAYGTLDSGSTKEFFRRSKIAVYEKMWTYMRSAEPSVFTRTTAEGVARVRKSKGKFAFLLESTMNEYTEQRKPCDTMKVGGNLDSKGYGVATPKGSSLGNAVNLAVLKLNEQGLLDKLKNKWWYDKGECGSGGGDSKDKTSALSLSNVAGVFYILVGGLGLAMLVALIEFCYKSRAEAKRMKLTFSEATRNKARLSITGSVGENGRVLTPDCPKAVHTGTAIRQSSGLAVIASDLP

[7] = target: Glutamate receptor 2 (Rattus norvegicus) (UniProt P19491); assay: Activity at rat cloned iGluR2 expressed in human HEK293 cells by calcium imaging assay relative to L-glutamate; assay type: cell-based; set-up: concentration or dose not given beside the values; summary of the method: as §1
Glutamate receptor 2 (Rattus norvegicus), sequence (P19491 whole entry): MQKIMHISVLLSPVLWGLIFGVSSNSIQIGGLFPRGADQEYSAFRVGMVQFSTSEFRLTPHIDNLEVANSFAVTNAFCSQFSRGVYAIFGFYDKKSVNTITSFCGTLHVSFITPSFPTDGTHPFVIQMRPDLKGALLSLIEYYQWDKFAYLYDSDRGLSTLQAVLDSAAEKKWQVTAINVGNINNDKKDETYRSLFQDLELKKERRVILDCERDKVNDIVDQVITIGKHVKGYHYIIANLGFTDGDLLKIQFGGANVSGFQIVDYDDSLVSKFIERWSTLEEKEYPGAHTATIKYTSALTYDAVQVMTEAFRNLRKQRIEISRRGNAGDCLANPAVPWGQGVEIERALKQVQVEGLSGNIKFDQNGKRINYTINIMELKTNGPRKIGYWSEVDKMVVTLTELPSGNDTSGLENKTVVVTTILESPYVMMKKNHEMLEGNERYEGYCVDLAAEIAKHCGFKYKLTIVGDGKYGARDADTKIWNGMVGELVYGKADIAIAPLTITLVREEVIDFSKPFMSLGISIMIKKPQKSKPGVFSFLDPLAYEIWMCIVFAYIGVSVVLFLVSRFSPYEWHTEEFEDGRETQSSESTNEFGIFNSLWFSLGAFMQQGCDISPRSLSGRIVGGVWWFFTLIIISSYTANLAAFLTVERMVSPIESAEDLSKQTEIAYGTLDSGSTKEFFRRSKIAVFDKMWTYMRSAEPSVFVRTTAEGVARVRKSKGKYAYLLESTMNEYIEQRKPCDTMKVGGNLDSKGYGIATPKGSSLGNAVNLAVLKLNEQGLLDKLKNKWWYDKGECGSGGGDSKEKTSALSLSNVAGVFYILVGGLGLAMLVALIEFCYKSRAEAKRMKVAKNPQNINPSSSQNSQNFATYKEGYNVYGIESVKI

[8] = target: Glutamate receptor 3 (Rattus norvegicus) (UniProt P19492); assay: Activity at rat cloned iGluR3 expressed in human HEK293 cells by calcium imaging assay relative to L-glutamate; assay type: cell-based; set-up: concentration or dose not given beside the values; summary of the method: as §1
Glutamate receptor 3 (Rattus norvegicus), sequence (P19492 whole entry): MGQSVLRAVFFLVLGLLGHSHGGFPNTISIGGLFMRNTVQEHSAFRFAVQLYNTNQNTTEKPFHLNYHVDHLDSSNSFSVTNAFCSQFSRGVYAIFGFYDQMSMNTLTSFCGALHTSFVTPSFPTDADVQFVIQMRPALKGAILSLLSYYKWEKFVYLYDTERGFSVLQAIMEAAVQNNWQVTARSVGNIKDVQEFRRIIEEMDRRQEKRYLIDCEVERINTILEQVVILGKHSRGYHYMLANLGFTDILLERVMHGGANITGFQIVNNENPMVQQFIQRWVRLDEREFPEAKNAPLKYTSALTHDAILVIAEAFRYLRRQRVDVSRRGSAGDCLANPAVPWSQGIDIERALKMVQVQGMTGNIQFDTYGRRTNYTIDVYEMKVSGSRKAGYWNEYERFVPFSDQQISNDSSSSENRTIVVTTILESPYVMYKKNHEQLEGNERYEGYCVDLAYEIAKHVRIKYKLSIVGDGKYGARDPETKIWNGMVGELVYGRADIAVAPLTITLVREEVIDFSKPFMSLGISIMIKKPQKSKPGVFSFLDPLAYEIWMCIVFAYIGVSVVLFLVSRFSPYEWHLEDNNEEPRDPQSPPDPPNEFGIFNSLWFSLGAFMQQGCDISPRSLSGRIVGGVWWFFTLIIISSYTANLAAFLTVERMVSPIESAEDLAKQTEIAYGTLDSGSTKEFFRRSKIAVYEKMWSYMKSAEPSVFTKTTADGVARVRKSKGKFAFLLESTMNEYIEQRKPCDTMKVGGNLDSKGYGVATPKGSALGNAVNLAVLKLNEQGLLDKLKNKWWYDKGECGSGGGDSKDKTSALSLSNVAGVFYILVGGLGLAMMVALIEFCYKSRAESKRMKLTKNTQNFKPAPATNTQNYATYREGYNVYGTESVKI

[9] = target: Glutamate NMDA receptor; assay: Displacement of [3H]CGP-39653 from NMDA receptor in rat cortical membrane; assay type: cell membranes
Summary of the method: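 NMDA receptor binding on rat cortical membranes prepared by the Ransom and Stec method, with [3H]CGP39653 as radioligand. Ki in µM reported as mean [pKi ± SEM] of at least three individual experiments.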

[10] = target: Metabotropic glutamate receptor 2 (Rattus norvegicus, UniProt P31421); assay: Activity at rat cloned mGluR2 expressed in CHO cells assessed as effect on cAMP accumulation; assay type: functional, cell-based
Summary of the method: (§3)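 Second-messenger functional assay on rat mGluR1a (group I), mGluR2 (group II) and mGluR4 (group III) expressed in CHO cells. EC50 in µM with pEC50, reported as mean [pEC50 ± SEM] of at least three independent experiments.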

[11] = target: Metabotropic glutamate receptor 4 (Rattus norvegicus, UniProt P31423); assay: Activity at rat cloned mGluR4 expressed in CHO cells assessed as effect on cAMP accumulation; assay type: functional, cell-based; summary of the method: as §3
[12] = target: Metabotropic glutamate receptor 1 (Rattus norvegicus, UniProt P23385); assay: Activity at rat cloned mGluR1a expressed in CHO cells assessed as effect on cAMP accumulation; assay type: functional, cell-based; details: for pEC50: read-out: EC50; summary of the method: as §3
Metabotropic glutamate receptor 1, sequence (P23385 whole entry): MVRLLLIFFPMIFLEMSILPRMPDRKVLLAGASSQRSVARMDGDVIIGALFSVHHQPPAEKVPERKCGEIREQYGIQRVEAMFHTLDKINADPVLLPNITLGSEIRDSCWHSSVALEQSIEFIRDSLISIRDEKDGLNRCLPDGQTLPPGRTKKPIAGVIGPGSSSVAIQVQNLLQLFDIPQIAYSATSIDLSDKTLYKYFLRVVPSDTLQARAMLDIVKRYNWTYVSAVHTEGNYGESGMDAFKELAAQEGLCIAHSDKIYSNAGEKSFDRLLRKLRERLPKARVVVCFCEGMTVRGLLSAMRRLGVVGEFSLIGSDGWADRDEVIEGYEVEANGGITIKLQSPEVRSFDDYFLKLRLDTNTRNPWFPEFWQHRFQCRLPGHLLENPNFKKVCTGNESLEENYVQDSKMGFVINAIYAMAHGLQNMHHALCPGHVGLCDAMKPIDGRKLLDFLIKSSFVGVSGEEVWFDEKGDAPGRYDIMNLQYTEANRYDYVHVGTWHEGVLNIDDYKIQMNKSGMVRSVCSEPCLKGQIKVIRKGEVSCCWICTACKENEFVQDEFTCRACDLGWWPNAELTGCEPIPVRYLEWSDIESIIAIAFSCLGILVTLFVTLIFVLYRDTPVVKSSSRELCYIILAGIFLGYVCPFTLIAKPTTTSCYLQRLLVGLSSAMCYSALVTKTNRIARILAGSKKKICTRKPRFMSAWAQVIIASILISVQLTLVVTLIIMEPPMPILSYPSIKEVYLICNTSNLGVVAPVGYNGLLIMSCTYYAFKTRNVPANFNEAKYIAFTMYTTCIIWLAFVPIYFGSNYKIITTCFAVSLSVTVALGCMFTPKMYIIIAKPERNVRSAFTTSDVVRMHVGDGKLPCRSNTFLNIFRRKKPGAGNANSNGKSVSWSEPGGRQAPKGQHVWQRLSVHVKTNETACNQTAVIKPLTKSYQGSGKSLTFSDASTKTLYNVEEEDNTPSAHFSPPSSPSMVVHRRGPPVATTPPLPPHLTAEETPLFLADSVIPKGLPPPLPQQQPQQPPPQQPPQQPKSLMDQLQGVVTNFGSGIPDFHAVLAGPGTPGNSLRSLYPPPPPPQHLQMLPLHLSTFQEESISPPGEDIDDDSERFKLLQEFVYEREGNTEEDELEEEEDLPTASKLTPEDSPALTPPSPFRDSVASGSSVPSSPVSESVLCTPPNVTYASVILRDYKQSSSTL

[13] = target: Glutamate receptor 3 (Rattus norvegicus, UniProt P19492); assay: Activity at rat cloned iGluR3 expressed in human HEK293 cells by calcium imaging assay; assay type: cell-based; details: for pEC50: read-out: EC50; summary of the method: as §1
Glutamate receptor 3, sequence (P19492 whole entry): as the sequence (P19492 whole entry) above

[14] = target: Glutamate receptor 2 (Rattus norvegicus, UniProt P19491); assay: Activity at rat cloned iGluR2 expressed in human HEK293 cells by calcium imaging assay; assay type: cell-based
Glutamate receptor 2, sequence (P19491 whole entry): as the sequence (P19491 whole entry) above

[15] = target: Glutamate receptor 4 (Rattus norvegicus, UniProt P19493); assay: Activity at rat cloned iGluR4 expressed in human HEK293 cells by calcium imaging assay; assay type: cell-based; summary of the method: as §1
Glutamate receptor 4, sequence (P19493 whole entry): as the sequence (P19493 whole entry) above

[16] = target: Glutamate receptor ionotropic, kainate 2 (Rattus norvegicus, UniProt P42260); assay: Activity at rat cloned iGluR6 expressed in human HEK293 cells by calcium imaging assay; assay type: cell-based; summary of the method: as §1
[17] = target: Glutamate receptor 1 (Rattus norvegicus, UniProt P19490); assay: Activity at rat cloned iGluR1 expressed in human HEK293 cells by calcium imaging assay; assay type: cell-based; summary of the method: as §1
[18] = target: Glutamate receptor ionotropic, kainate 1 (Rattus norvegicus, UniProt P22756); assay: Activity at rat cloned iGluR5 expressed in human HEK293 cells by calcium imaging assay; assay type: cell-based
Glutamate receptor ionotropic, kainate 1, sequence (P22756 whole entry): as the sequence (P22756 whole entry) above

| SMILES | Activity [1] [%] | pIC50 [2] | pIC50 [3] | Log IC50 [3] | Activity [4] [%] | Activity [5] [%] | Activity [6] [%] | Activity [7] [%] | Activity [8] [%] | pEC50 [10] | Log IC50 [2] | pEC50 [11] | pEC50 [12] | pKi [9] | pEC50 [13] | pEC50 [14] | pEC50 [15] | pEC50 [16] | pEC50 [17] | pEC50 [18] | other results |
| --- | --- | --- | --- | --- | --- | --- | --- | --- | --- | --- | --- | --- | --- | --- | --- | --- | --- | --- | --- | --- | --- |
| N[C@H](C(=O)O)c1cc(O)no1 [IBOTENIC ACID] | 6 | < 4.00 | 4.66 | -4.66 | 96 | 8 | 32 | 2 | 1 | – | – | – | – | – | – | – | – | – | – | – | – |
| NC(C(=O)O)C1CC(O)=NO1 (racemic; form 1) [TRICHOLOMIC ACID] | – | 5.96 | 6.12 | -6.14 | – | – | – | – | – | < 3.00 | -5.86 | < 3.00 | 3.10 | – | – | – | – | – | – | – | pIC50 [9]: 5.82 |
| N[C@H](C(=O)O)[C@@H]1CC(O)=NO1 | 90 | 6.02 | 6.54 | -6.55 | 91 | 91 | 91 | 74 | 88 | < 3.00 | -6.02 | < 3.00 | 3.21 | 4.39 | 3.77 | 3.32 | 4.52 | 4.09 | 3.92 | 3.55 | EC50 ([13]; read-out: Log EC50 (converted)): 155 µM |
| N[C@H](C(=O)O)c1cc(=O)[nH]o1 [IBOTENIC ACID] | – | – | – | – | – | – | – | – | – | – | – | < 3.00 | 4.37 | – | < 3.00 | < 3.00 | < 3.00 | < 3.00 | < 3.00 | < 3.00 | – |
| N[C@@H](C(=O)O)[C@@H]1CC(O)=NO1 | 13 | 4.92 | 4.96 | -4.95 | 15 | 8 | 7 | 14 | 10 | < 3.00 | -4.92 | < 3.00 | < 3.00 | 4.12 | < 3.00 | < 3.00 | < 3.00 | < 3.00 | < 3.00 | < 3.00 | – |
| N[C@H](C(=O)O)[C@H]1CC(O)=NO1 | 35 | < 4.00 | 4.44 | -4.45 | 11 | 12 | 90 | 20 | 23 | 4.08 | – | < 3.00 | 4.09 | 4.02 | < 3.00 | < 3.00 | < 3.00 | < 3.00 | < 3.00 | < 3.00 | Log Ki [9]: -4.03 |
| N[C@@H](C(=O)O)[C@H]1CC(O)=NO1 | 15 | < 4.00 | < 4.00 | – | 11 | 10 | 9 | 13 | 10 | < 3.00 | – | < 3.00 | < 3.00 | 6.17 | < 3.00 | < 3.00 | < 3.00 | < 3.00 | < 3.00 | < 3.00 | Log Ki [9]: -6.19 |
| NC(C(=O)O)C1CC(O)=NO1 (racemic; form 2) [TRICHOLOMIC ACID] | – | 4.72 | 5.22 | -5.22 | – | – | – | – | – | 4.00 | -4.73 | – | 3.96 | – | – | – | – | – | – | – | pIC50 [9]: 4.14; EC50 ([12]; read-out: Log EC50 (converted)): 79.4 µM |
